According to ChEMBL document CHEMBL5260824, “9-Deazapurines as Broad-Spectrum Inhibitors of the ABC Transport Proteins P-Glycoprotein, Multidrug Resistance-Associated Protein 1, and Breast Cancer Resistance Protein” (J Med Chem, 2017):

Key:
[1] = Sensitization of dog MDCK-II-BCRP cells expressing BCRP assessed as maximal sensitivity at 10 uM relative to control
[2] = test system: MRP1; assay: Therapeutic index, ratio of GI50 for antiproliferative activity against human NCI-H69AR cells to IC50 for inhibition of MRP1 in human NCI-H69AR cells; assay type: toxicity, cell-based
Outline: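 Ratio of MTT-assay GI50 to transport-inhibition IC50, both in the resistant line. GI50 comes from 72 h exposure at 37 °C to dilutions up to 1000 µM, with medium as 100% and 10% DMSO as 0% viability. IC50 comes from calcein AM (A2780/ADR), daunorubicin (H69AR) or pheophorbide A (MDCK II BCRP) accumulation.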

[3] = Potentiation factor, ratio of GI50 for daunorubicin resistant human A2780 ADR cells expressing P-gp cells to GI50 for reversal of daunorubicin resistance in human A2780 ADR cells assessed as daunorubicin GI50 at 0.1 uM (reference value: 1 uM); assay type: functional
Outline: (§1)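 Reversal assay: resistant lines (A2780/ADR, H69AR, MDCK II BCRP) and parental lines seeded as for MTT assay with modulator solutions of 1, 10 and 100 µM added (final 0.1, 1, 10 µM) and daunorubicin (P-gp, MRP1) or SN-38 (BCRP) at final 10 nM–10 µM. 72 h, MTT read-out; GI50 by variable-slope fit. Resistance factor = resistant/sensitive GI50; potentiation factor = GI50 without/with modulator.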

[4] = test system: H69AR; assay: Potentiation factor, ratio of GI50 for daunorubicin resistant human NCI-H69AR cells expressing MRP1 cells to GI50 for reversal of daunorubicin resistance in human NCI-H69AR cells assessed as daunorubicin GI50 at 0.1 uM (reference value: 1 uM); assay type: functional
Outline: as §1

[5] = target: T1, BCRP (ABCG2) (Homo sapiens, UniProt Q9UNQ0); assay: Inhibition of BCRP (unknown origin) expressed in dog MDCK-II cells at 10 uM using pheophorbide A as substrate preincubated for 20 mins followed by substrate addition and measured after 120 mins by flow cytometry analysis relative to control; assay type: cell-based; conditions: probe pheophorbide A
T1 sequence (Q9UNQ0 whole entry): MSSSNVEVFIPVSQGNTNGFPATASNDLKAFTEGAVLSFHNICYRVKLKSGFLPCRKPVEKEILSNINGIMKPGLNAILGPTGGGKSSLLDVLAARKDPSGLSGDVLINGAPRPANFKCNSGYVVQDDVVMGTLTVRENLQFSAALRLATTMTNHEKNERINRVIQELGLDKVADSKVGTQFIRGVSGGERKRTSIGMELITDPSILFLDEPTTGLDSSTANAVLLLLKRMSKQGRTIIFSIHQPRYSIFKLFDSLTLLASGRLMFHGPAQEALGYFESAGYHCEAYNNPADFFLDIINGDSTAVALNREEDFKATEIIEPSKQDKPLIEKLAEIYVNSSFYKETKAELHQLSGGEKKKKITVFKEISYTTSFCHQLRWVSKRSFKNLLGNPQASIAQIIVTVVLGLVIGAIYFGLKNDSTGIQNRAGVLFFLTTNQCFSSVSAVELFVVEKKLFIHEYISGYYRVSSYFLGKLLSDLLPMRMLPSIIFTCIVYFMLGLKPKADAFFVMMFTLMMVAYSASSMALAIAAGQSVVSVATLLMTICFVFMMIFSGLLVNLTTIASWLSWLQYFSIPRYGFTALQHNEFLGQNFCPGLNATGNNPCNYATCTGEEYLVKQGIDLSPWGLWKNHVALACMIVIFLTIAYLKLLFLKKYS
Outline: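 MDCK II cells transfected with human wild-type BCRP cDNA C-terminally fused to GFP, grown in DMEM/10% FBS. About 45,000 cells per well preincubated 20 min at 37 °C, 5% CO2 with compound (100 nM–100 µM added solutions), then pheophorbide A (5 µM solution added) for 120 min to steady state. Resuspended; flow cytometry, 488 nm excitation, FL3 (≥670 nm); GFP in FL1. Reference inhibitor 24 at 10 µM = 100%.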

[6] = Potentiation factor, ratio of GI50 for SN-38 resistant dog MDCK-II-BCRP cells expressing BCRP cells to GI50 for reversal of SN-38 resistance in dog MDCK-II-BCRP cells assessed as SN-38 GI50 at 10 uM (reference value: 1 uM); assay type: functional, Canis lupus familiaris
Outline: as §1

[7] = test system: H69AR; assay: Potentiation factor, ratio of GI50 for daunorubicin resistant human NCI-H69AR cells expressing MRP1 cells to GI50 for reversal of daunorubicin resistance in human NCI-H69AR cells assessed as daunorubicin GI50 at 10 uM (reference value: 1 uM); assay type: functional
Outline: as §1

[8] = Reversal of Daunorubicin resistance in human A2780 ADR cells assessed as Daunorubicin GI50 at 1 uM measured for 72 hrs by MTT assay; assay type: functional
Outline: as §1

[9] = Potentiation factor, ratio of GI50 for daunorubicin resistant human A2780 ADR cells expressing P-gp cells to GI50 for reversal of daunorubicin resistance in human A2780 ADR cells assessed as daunorubicin GI50 at 10 uM (reference value: 1 uM); assay type: functional
Outline: as §1

[10] = test system: A2780; assay: Antiproliferative activity against human A2780 cells assessed as reduction in cell viability measured for 72 hrs bt MTT assay; assay type: functional
[11] = Reversal of SN-38 resistance in dog MDCK-II-BCRP cells assessed as SN-38 GI50 at 1 uM measured for 72 hrs by MTT assay; assay type: functional; conditions: Canis lupus familiaris
Outline: as §1

[12] = Reversal of drug resistance in dog MDCK-II-BCRP cells expressing BCRP; assay type: functional, cell-based, Canis lupus familiaris
Outline: (§2)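 Cells seeded per well (A2780/ADR 8,000; H69AR 20,000; MDCK II BCRP 3,000) with test compound at 1, 10 or 100 µM solutions added before cells. Daunorubicin (P-gp, MRP1) or SN-38 (BCRP) added to final 10 nM–10 µM. 72 h at 37 °C, then MTT viability read at 570 nm. GI50 from variable-slope nonlinear fits, compared with parental lines; three independent experiments in duplicate.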

[13] = target: ATP-dependent translocase ABCB1 (Homo sapiens, UniProt P08183); assay: Inhibition of P-gp (unknown origin) incubated for 30 mins by calcein AM analysis
Chain of ATP-dependent translocase ABCB1 (P08183 whole entry): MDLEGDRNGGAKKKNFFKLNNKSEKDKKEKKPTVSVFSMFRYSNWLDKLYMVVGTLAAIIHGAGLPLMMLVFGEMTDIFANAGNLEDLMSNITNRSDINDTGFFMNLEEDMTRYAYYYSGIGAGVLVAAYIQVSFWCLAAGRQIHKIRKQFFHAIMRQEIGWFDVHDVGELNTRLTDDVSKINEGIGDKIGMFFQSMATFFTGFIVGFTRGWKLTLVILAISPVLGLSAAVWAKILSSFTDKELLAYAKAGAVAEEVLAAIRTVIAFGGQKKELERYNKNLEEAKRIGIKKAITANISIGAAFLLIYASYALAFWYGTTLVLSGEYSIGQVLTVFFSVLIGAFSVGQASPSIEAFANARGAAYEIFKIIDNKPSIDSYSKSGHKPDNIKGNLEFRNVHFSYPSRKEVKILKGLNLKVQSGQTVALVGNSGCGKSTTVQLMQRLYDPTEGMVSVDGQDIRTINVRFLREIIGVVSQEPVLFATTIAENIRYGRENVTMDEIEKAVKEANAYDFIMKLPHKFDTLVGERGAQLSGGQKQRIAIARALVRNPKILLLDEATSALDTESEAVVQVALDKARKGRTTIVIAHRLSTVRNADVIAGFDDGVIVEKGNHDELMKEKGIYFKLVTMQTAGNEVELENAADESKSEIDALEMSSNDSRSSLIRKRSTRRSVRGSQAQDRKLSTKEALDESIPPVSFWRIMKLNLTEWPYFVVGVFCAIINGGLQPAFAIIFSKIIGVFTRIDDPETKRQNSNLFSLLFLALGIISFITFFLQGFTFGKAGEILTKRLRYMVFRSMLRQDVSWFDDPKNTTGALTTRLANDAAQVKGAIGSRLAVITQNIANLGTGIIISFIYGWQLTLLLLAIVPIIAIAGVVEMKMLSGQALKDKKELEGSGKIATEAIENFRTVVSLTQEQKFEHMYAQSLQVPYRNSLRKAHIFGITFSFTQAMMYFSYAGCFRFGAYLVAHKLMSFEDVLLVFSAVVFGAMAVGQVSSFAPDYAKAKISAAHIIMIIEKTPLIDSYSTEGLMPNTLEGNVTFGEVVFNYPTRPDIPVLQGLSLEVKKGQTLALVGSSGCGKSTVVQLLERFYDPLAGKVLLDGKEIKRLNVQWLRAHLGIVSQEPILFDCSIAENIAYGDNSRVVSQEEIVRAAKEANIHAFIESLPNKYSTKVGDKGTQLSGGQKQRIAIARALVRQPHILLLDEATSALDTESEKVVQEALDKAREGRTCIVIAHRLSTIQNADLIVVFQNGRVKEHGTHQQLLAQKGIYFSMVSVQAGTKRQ
Outline: (§3)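 A2780/ADR cells (doxorubicin-selected, P-gp overexpressing), about 30,000 per well in Krebs-HEPES buffer pH 7.4, incubated 30 min at 37 °C with compound (100 nM–100 µM added solutions). Calcein AM (3.125 µM solution added) then fluorescence read every 60 s at 37 °C, ex 485/em 520 nm; slope over minutes 5–30 plotted vs log concentration. Cyclosporine A 10 µM = 100% inhibition, buffer = 0%.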

[14] = test system: H69AR; assay: Reversal of Daunorubicin resistance in human NCI-H69AR cells assessed as Daunorubicin GI50 at 0.1 uM measured for 72 hrs by MTT assay; assay type: functional
Outline: as §1

[15] = Reversal of drug resistance in human A2780 ADR cells expressing P-gp; assay type: functional, cell-based
Outline: as §2

[16] = target: P-gp (ABCB1) (Homo sapiens, UniProt P08183); assay: Inhibition of P-gp (unknown origin) at 10 uM incubated for 30 mins by calcein AM analysis relative to control; conditions: probe calcein AM
Chain of P-gp (ABCB1) (P08183 whole entry): as above
Outline: as §3

Structure (SMILES): N#Cc1cn(CCCc2ccccc2)c2c(N3CCN(CCc4c[nH]c5ccccc45)CC3)ncnc12
- Activity [1]: 140%
- selectivity ratio [2]: 303
- PF [3]: 2
- PF [4]: 1.8
- inhibition at 2 h, 10 µM [5]: > 25%
- PF [6]: 28
- PF [7]: 8.6
- GI50 [8]: 58 nM
- RatioGI50 [9]: 13
- GI50 [10]: 6360 nM
- GI50 [11]: 211 nM
- EC50 [12]: 478 nM
- IC50 [13]: 1460 nM
- GI50 [14]: 2100 nM
- EC50 [15]: 563 nM
- inhibition at 0.5 h, 10 µM [16]: > 25%
